“And” between values parts separate entries of the source, which are not always exact repeats. Equal values may be shown once. Read-outs that look alike come from different tables or passages of the source.
Experiments:
Type in all cases: biochemical
[1] = biological target: hCA II (Homo sapiens, UniProt P00918); experiment: hCA II esterase activity inhibition assay
How it was run: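 hCA II purified from expired human erythrocytes by Sepharose-4B-L-tyrosine-sulfanilamide affinity chromatography; purity checked by SDS-PAGE; protein quantified against a bovine serum albumin standard. Esterase activity followed spectrophotometrically as p-nitrophenylacetate hydrolysis to p-nitrophenolate, absorbance change at 348 nm over 3 min at 25 °C. Inhibitor and substrate concentrations varied; IC50 and Ki derived, inhibition type from Lineweaver-Burk plots.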

[2] = biological target: hCA I (Homo sapiens, UniProt P00915); experiment: hCA I esterase activity inhibition assay; conditions: for fold increase of hCA I inhibition relative to complex 2: ratio of Ki values, versus complex 2
Sequence of hCA I (P00915 whole entry): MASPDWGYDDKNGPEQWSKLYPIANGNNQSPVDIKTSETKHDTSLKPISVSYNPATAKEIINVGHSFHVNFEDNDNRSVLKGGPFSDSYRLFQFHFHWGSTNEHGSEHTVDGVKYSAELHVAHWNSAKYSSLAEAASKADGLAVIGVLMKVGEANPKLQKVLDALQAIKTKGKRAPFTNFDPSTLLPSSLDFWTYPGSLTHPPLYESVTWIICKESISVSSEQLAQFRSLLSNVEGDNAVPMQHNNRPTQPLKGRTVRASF

[3] = biological target: AChE (Electrophorus electricus, UniProt O42275); experiment: biochemical
Sequence of AChE (O42275 24-633): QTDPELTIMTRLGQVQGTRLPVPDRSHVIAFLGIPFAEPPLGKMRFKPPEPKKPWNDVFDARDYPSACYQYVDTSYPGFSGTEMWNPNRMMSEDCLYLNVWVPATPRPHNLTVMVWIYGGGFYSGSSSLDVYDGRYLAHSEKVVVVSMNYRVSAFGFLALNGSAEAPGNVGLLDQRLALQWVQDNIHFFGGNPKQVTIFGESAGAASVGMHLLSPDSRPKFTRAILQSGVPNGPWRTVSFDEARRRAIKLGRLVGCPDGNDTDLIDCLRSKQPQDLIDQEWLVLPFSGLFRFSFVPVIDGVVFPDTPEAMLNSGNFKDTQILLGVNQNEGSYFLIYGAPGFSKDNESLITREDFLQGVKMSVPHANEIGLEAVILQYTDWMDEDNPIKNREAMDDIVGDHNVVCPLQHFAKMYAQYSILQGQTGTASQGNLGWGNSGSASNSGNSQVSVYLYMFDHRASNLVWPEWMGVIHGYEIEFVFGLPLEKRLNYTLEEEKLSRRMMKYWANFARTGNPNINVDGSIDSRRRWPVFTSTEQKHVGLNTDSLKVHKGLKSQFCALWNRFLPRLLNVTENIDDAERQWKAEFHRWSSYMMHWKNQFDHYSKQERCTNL

[4] = read-out: Ki hCA II, Lineweaver-Burk, hCA II from human erythrocytes
[5] = read-out: Ki hCA I, Lineweaver-Burk, hCA I from human erythrocytes

Row | Compound | Ki [1, 4] | fold increase of hCA I inhibition relative to complex 2 [2] [fold] | Ki [2, 5] [µM] | other results
1 | c1ccc(Cn2c[n+](Cc3ccccc3)c3ccccc32)cc1 [Compound 1, 1,3-dibenzylbenzimidazolium chloride] | – | – | – | IC50 [1]: 0.0693 µM; Ki [1]: 0.0493 ± 0.0065 µM; IC50 [2]: 0.116 µM; Ki [2]: 0.0685 ± 0.0115 µM; IC50 [3]: 0.0866 µM; Ki [3]: 0.064 µM and 0.0641 µM
2 | dibromo[1,3-dibenzylbenzimidazol-2-ylidene]-2-aminopyridinepalladium(II) [Complex 4] | 0.0197 ± 0.0019 µM | 2.83 | 0.0181 ± 0.003 | –
3 | dibromo[1,3-dibenzylbenzimidazol-2-ylidene]-3-chloropyridinepalladium(II) [Complex 3] | 0.0077 ± 0.0006 µM | 2.83 | 0.01 ± 0.0014 | –
4 | dibromo[1,3-dibenzylbenzimidazol-2-ylidene]morpholinepalladium(II) [Complex 6] | 0.012 µM and 0.0121 µM | – | 0.0169 ± 0.0003 | –
5 | dibromo[1,3-dibenzylbenzimidazol-2-ylidene]pyridinepalladium(II) [Complex 2] | 0.0083 ± 0.0018 µM | – | 0.0284 ± 0.0012 | fold more effective AChE inhibition than donepezil [3]: 1.49 fold; fold more effective AChE inhibition than tacrine [3]: 1.76 fold
6 | dibromo[1,3-dibenzylbenzimidazol-2-ylidene]triphenylphosphine palladium(II) [Complex 5] | 0.015 µM and 0.0153 µM | – | 0.0403 ± 0.002 | Ki ([3]; read-out: Ki AChE, Lineweaver-Burk, AChE from Electrophorus electricus): 0.0231 ± 0.0026 µM

— publication PMC9520214 (Heliyon, 2022)
